Like-named read-outs stand apart in the source and are kept apart here.
Assays:
F17/caspase-3-p17 [1] = assay type: cell-based, human
PARP = experiment: Immunoblotting for PARP cleavage in Fas-stimulated Jurkat cells; assay type: cell-based, human; details: Fig. 5 C
Procedure, shortened: (§1)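 Jurkat cells were preincubated with inhibitor, then Fas-stimulated. Whole-cell extracts were made by boiling pellets 3 min in SDS sample buffer (50 mM Tris-HCl pH 6.8, 15% sucrose, 3% SDS). Gels were 5% SDS-PAGE for NuMA (rabbit polyclonal r240-C) and 10% for PARP (mAb C-2-10) and PAK2 (rabbit anti-ste20-subdomain VI). Proteins were blotted to nitrocellulose and cleavage fragments immunodetected.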

[2] = system: Fas-stimulated Jurkat cells; experiment: Shrinkage of cytoplasm / cell size; assay type: cell-based, human; details: for Shrinkage of cytoplasm / decrease in cell size (FSC): Figs. 3 B and 7 B; for Fas-induced shrinkage of cells: phase contrast microscopy, Fig. 8
Procedure, shortened: (§2)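 Jurkat cells were preincubated 1 h at 37°C with inhibitor or 1% DMSO, then stimulated with anti-Fas mAb for 4 h. Cell size was read as forward scatter in flow cytometry, from PhiPhiLux-loaded or PI-stained cells. Reference was the lower FSC border of normally growing cells. Cell shape and apoptotic bodies were viewed by phase contrast microscopy.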

F22/caspase-7 [3] = experiment: Cell-free caspase activation in Jurkat extracts triggered by caspase-8: F22; assay type: biochemical, human
F19/caspase-6 [4] = assay type: cell-based, human; details: inhibitor 10–100 μM preincubated before Fas receptor cross-linking; Fig. 2 C
[5] = system: caspase activity in Fas-stimulated Jurkat cells; experiment: Flow cytometric analysis of intracellular caspase activity with PhiPhiLux-G2D2; assay type: cell-based, human; details: inhibitor 100 μM alone without Fas stimulation; data not shown
[6] = system: active caspases in Jurkat cytoplasmic extracts; assay type: biochemical, human; details: inhibitor 10 μM; Fig. 2 A
F19/caspase-6 [7] = details: cited from earlier work
F20/caspase-3-p20 [8] = details: cited from earlier work
[9] = system: Fas-stimulated Jurkat cells; experiment: PS externalization; assay type: cell-based, human; details: Fas stimulation 4 h, Fig. 9 B; for PS externalization (increase in annexin V binding): inhibitor 100 μM pretreated 1 h
Procedure, shortened: (§3)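 Jurkat cells (5 × 10⁵) were pretreated 1 h with inhibitor, then stimulated with anti-Fas for 4 h. Cells were mesh-filtered and analysed at once by flow cytometry.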

F17/caspase-3-p17 [10] = experiment: Cell-free caspase activation in Jurkat extracts triggered by caspase-8: F17; assay type: biochemical, human
NuMA [11] = experiment: Immunoblotting for NuMA cleavage in Fas-stimulated Jurkat cells; assay type: cell-based, human; details: Fig. 5 B
Procedure, shortened: as §1

F19/caspase-6 [12] = experiment: Cell-free caspase activation in Jurkat extracts triggered by caspase-8: F19; assay type: biochemical, human
[13] = system: Fas-stimulated Jurkat cells; experiment: Nuclear morphological changes; assay type: cell-based, human; details: inhibitor 100 μM preincubated 1 h 37°C; anti-Fas mAb 4 h; DAPI; Fig. 6
Procedure, shortened: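 Jurkat cells were preincubated 1 h at 37°C with inhibitor (1, 10 or 100 μM) or 1% DMSO, then stimulated with anti-Fas mAb for 4 h; unstimulated cells were kept 4 h as control. Cells were fixed with 1% glutaraldehyde, stained with 2 μg/ml DAPI, and scored microscopically for chromatin condensation, nuclear shrinkage and fragmentation.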

F20/caspase-3-p20 [14] = assay type: cell-based, human
PAK2 = experiment: Immunoblotting for PAK2 cleavage in Fas-stimulated Jurkat cells; assay type: cell-based, human; details: Fig. 5 D
Procedure, shortened: as §1

[15] = system: Fas-stimulated Jurkat cells; experiment: Mitochondrial PT; assay type: cell-based, human; details: Fas stimulation 4 h, Fig. 9 B
Procedure, shortened: as §3

F22/caspase-7 [16] = assay type: cell-based, human
[17] = system: Fas-stimulated Jurkat cells; experiment: Flow cytometric analysis of DNA fragmentation; assay type: cell-based, human; details: anti-Fas mAb 4 h, Fig. 7 B
Procedure, shortened: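 Jurkat cells were pretreated with inhibitor, then given anti-Fas mAb for 4 h. Cells (10⁶) were fixed in 70% ethanol for 2 h on ice, washed in PBS, and treated with 10 μg/ml RNase A for 30 min at 37°C. They were stained with 50 μg/ml propidium iodide for 30 min on ice in the dark, and PI (log scale) was recorded against forward scatter by flow cytometry.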

Caspase-8 = experiment: Sensitivity of caspase-8 to DMQD-CHO; assay type: biochemical; details: data not shown
[18] = system: Fas-stimulated Jurkat cells; experiment: Apoptotic body formation; assay type: cell-based, human; details: for Appearance of the cell population with the lowest FSC: flow cytometry; for Apoptotic body formation: phase contrast microscopy, Fig. 8
Procedure, shortened: as §2

NuMA [19] = details: Fas-stimulated Jurkat cells; cited from earlier work
[20] = system: active caspases in Fas-stimulated Jurkat cells; assay type: cell-based, human; details: inhibitor 100 μM, preincubated 1 h; anti-Fas mAb 4 h; Fig. 1 A
pro–caspase-7 = experiment: Processing of pro–caspase-7 in Fas-stimulated Jurkat cells; assay type: cell-based, human; details: inhibitor 100 μM; same blot reprobed with anti–caspase-7 Ab; Fig. 1 B
Procedure, shortened: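 The affinity-labeling blot from Jurkat cells (inhibitor preincubation 1 h, anti-Fas CH-11 100 ng/ml, 4 h, serum-free RPMI-1640) was reprobed with anti-caspase-7 antibody to follow pro-caspase-7 processing.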

F20/caspase-3-p20 [21] = experiment: Cell-free caspase activation in Jurkat extracts triggered by caspase-8: F20; assay type: biochemical, human; details: inhibitor 10 nM added before caspase-8; data not shown
[22] = system: KB epidermal carcinoma cells; details: inhibitor 50 μM; cited from earlier work
[23] = inhibitor 10–100 μM preincubated before Fas receptor cross-linking, Fig. 2 C
[24] = inhibitor 100 μM, flow cytometry
[25] = inhibitor 100 μM pretreated 1 h
[26] = inhibitor 10 μM, preincubated 1 h, anti-Fas mAb 4 h, Fig. 1 A
[27] = inhibitor 10 nM added before caspase-8, data not shown

Ac-DMQD-aldehyde [DMQD-CHO]
Labeling of F17/caspase-3-p17 (F17/caspase-3-p17 [1]; [23]): suppressed
PARP cleavage (PARP; inhibitor 100 μM): only weakly inhibited
Shrinkage of cytoplasm / decrease in cell size (FSC) [2, 24]: proceeded to a significant degree
Fas-induced shrinkage of cells ([2]; inhibitor 100 μM): Neither 100 μM DMQD-CHO (Fig. 8 h) nor 10 μM VEID-CHO (Fig. 8 d) affected
Labeling of F22/caspase-7 (F22/caspase-7 [3]; inhibitor up to 5 μM, Fig. 2 A): unhindered
Appearance of F19/caspase-6 (F19/caspase-6 [4]): blocked
Increase in PhiPhiLux-G2D2 fluorescence or cell shrinkage [5]: did not induce
Caspase labeling (all) [6]: loss of all labeling
Concentration required to block activity of caspase-6 relative to caspase-7 (F19/caspase-6 [7]; higher for caspase-6): ~10 fold
Activity of F19/caspase-6 (F19/caspase-6 [7]; inhibitor even at 100 μM): insensitive
Concentrations previously shown to block the activity of F20/caspase-3-p20 (F20/caspase-3-p20 [8]): 1 to 2 µM
PS externalization (increase in annexin V binding) [9]: suppressed
Labeling of F17/caspase-3-p17 (F17/caspase-3-p17 [10]; inhibitor 1–2 μM, Jurkat extract preincubated, caspase-8, 4 h 37°C, Fig. 2 A): suppressed
Generation of the 160-kD NuMA fragment (NuMA [11]; inhibitor 100 μM): blocked
Generation of the 180-kD NuMA fragment (NuMA [11]; inhibitor 100 μM): blocked
Concentration preventing appearance of F19/caspase-6 (F19/caspase-6 [12]; preincubation before addition of caspase-8, Fig. 2 A): 1 to 2 µM
Nuclear morphological changes [13]: completely blocked
Labeling of F20/caspase-3-p20 (F20/caspase-3-p20 [14]; [23]): suppressed
Cleavage of PAK2 (PAK2; inhibitor 100 μM): suppressed
Mitochondrial PT [15, 25]: not affected
Activation of caspase-7 (time course) (F22/caspase-7 [16]; inhibitor 100 μM preincubated 1 h, Fig. 2 D): uninterrupted
Labeling of F22 (F22/caspase-7 [16]; inhibitor up to 100 μM, Fig. 2 C): persisted
DNA fragmentation ([17]; inhibitor 100 μM): completely inhibited
Sensitivity of caspase-8 (Caspase-8): relatively insensitive
Appearance of the cell population with the lowest FSC ([18]; inhibitor 100 μM, Figs. 3 B and 7 B): suppressed
Apoptotic body formation ([18]; inhibitor 100 μM): formed no apoptotic bodies

DEVD-CHO
NuMA cleavage (NuMA [19]): blocked

acetyl-Val-Ileu-Asp-aldehyde [VEID-CHO]
Labeling of F17/caspase-3-p17 (F17/caspase-3-p17 [1]; [26]): Suppression
PARP cleavage (PARP; inhibitor 1 μM): did not affect
PARP cleavage (PARP; inhibitor 10 μM): Partial blockade
PARP cleavage (PARP; inhibitor 100 μM): markedly suppressed
Cell size (FSC) ([2]; inhibitor 10 μM, flow cytometry, Fig. 7 B): had no effect
Fas-induced shrinkage of cells ([2]; inhibitor 10 μM): Neither 100 μM DMQD-CHO (Fig. 8 h) nor 10 μM VEID-CHO (Fig. 8 d) affected
Shrinkage of cytoplasm / decrease in cell size (FSC) [2, 24]: markedly suppressed
Fas-induced shrinkage of cells ([2]; inhibitor 100 μM): completely blocked
Caspase labeling (all) [20]: loss of all caspase labeling
Processing of pro–caspase-7 (pro–caspase-7): blocked
Activation of caspase-7 in cell-free activation (F22/caspase-7 [3]; [27]): minimal effects
PS externalization ([9]; inhibitor 10 μM pretreated 1 h): Neither PT nor PS externalization were affected
PS externalization (increase in annexin V binding) [9]: markedly inhibited
Activation of caspase-3-p17 in cell-free activation (F17/caspase-3-p17 [10]; [27]): minimal effects
Proteolysis yielding the 180-kD NuMA fragments (NuMA [11]; inhibitor 1 μM): not affected
180-kD NuMA fragment (NuMA [11]; inhibitor 10 μM): moderate decrease
Production of the 160-kD NuMA fragment (NuMA [11]; inhibitor 1–10 μM): suppressed
Activity of caspase-6 in cell-free activation (F19/caspase-6 [12]; [27]): selectively blocked
Labeling of F20/caspase-3-p20 (F20/caspase-3-p20 [14]; [26]): unaffected
Cleavage of PAK2 (PAK2; inhibitor up to 10 μM): failed to affect
Mitochondrial PT ([15]; inhibitor 10 μM pretreated 1 h): Neither PT nor PS externalization were affected
Mitochondrial PT [15, 25]: markedly inhibited
Labeling of F22/caspase-7 (F22/caspase-7 [16]; [26]): unaffected
DNA fragmentation ([17]; inhibitor 100 μM): suppresses both
DNA fragmentation ([17]; inhibitor up to 10 μM): did not prevent
Activation of caspase-3-p20 in cell-free activation (F20/caspase-3-p20 [21]): minimal effects
Appearance of the cell population with the lowest FSC ([18]; inhibitor 10 μM, Fig. 7 B): had no effect
Apoptotic body formation ([18]; inhibitor up to 10 μM): did not prevent

benzyloxycarbonyl-Asp-Glu-Val-Asp(OMe)-fluoromethylketone [zDEVD-FK]
Fas-induced chromatin condensation and apoptotic body formation [22]: abolished

benzyloxycarbonyl-Val-Ala-Asp(OMe)-fluoromethylketone [zVAD-fmk]
NuMA cleavage (NuMA [19]): blocked
